Rows were chosen to be rich in hits. Some 3% of all compounds tested hit in one or more screens of this group.
UBC13 polyUb: UBC13 polyubiquitin chain formation inhibitors, primary screen, biochemical, TR-FRET, uHTS; Ubiquitin-conjugating enzyme E2 N (Homo sapiens), P61088; 0.47% of 330,000 active; inhibition, % at 20 µM; in the data active = inhibition above about 45%, passing the limit was not always enough
SENP8 block-1: SENP8 protease inhibitors, primary screen, biochemical, luminescence; 1.2% of 330,000 active; AID 2540, 2010; inhibition, % at 10 µM; Sentrin-specific protease 8 (Homo sapiens), Q96LD8; purified SENP8, Z-RLRGG-aminoluciferin cleavage; in the data active = inhibition above about 50%
Target sequence (Q96LD8 whole entry, looked up): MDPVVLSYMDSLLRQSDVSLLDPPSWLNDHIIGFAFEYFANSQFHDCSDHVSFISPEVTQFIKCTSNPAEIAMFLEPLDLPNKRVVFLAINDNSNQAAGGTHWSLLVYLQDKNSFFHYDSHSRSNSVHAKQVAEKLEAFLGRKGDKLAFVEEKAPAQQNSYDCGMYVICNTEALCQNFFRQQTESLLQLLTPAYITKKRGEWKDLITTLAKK
Apaf1 inhib: inhibitors of human Apaf-1 apoptosome, primary screen, biochemical, DEVD-Rh110 fluorescence, uHTS; inhibition, % at 20 µM; reconstituted apoptosome caspase-3 activity; 0.71% of 330,000 active; AID 489030, 2010; active = inhibition of at least 40% at 20 µM;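 note: plate controls were DMSO wells for no effect and DEVD-CHO caspase inhibitor wells for full effect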
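System – cell-free apoptosome with Apaf-1, procaspase-3 and caspase-9 · Buffer or medium – pH 7.5 Hepes buffer with CHAPS, BSA, DTT · Also added – cytochrome c with DEVD-Rh110 · Times – 30 min compound preincubation, 50 min activation, room temperature · Technique – Rh110 fluorescence intensity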
SENP8 block-2: human SENP8 protease inhibitors, primary screen, biochemical, fluorescence, Nedd8 protein substrate, uHTS | recombinant SENP8 | inhibition, % at 20 µM | 0.64% of 360,000 active; in the data active = inhibition mostly above about 40%, no sharp cut-off; inactive = mostly below about 27%
SENP6 block: SENP6 protease inhibitors, primary screen, biochemical, luminescence, uHTS | inhibition, % at 10 µM | 1.8% of 330,000 active | Sentrin-specific protease 6 (Homo sapiens), Q9GZR1 | Recombinant SENP6 catalytic domain, aminoluciferin luminescence;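 active = inhibition above about 50% at the single tested dose, limit read from the data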;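 note: plate controls were DMSO wells with enzyme for no effect and DMSO wells lacking enzyme for full effect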
Target sequence (Q9GZR1 628-1112 limits assumed): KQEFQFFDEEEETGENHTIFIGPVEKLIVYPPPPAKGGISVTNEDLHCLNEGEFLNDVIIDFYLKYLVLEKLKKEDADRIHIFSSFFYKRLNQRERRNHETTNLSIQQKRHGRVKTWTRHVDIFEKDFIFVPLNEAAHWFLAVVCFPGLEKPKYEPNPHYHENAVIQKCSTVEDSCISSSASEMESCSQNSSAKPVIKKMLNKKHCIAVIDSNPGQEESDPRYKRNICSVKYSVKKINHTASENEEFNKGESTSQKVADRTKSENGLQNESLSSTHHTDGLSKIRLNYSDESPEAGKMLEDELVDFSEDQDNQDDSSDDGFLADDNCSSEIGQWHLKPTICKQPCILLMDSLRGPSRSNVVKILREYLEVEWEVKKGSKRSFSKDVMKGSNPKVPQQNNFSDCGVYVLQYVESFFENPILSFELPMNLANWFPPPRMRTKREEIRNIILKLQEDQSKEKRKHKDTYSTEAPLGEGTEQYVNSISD
SENP7 block: SENP7 protease inhibitors, primary screen, biochemical, luminescence, uHTS; recombinant SENP7, Z-RLRGG-aminoluciferin luminescence, 40 min; inhibition, % at 5 µM; 1.5% of 330,000 active; AID 434973, 2010;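 active = inhibition above about 50% at the single test dose, limit read from the data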;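 note: plate controls were DMSO with enzyme for no effect and no enzyme buffer wells for full effect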
SENP8 confirm: SENP8 protease inhibitors, retest, confirmation, biochemical, luminescence, single concentration | shares compounds with SENP7 block | 40% of 6,200 active | AID 488912, 2010 | Recombinant SENP8, Z-RLRGG-aminoluciferin luminescence, 60 min | inhibition, % at 12.5 µM;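 active = mean inhibition across replicates above about 50%, limit read from the data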
SENP6 confirm: SENP6 protease inhibitors, confirmation, biochemical, luminescence, single concentration | shares compounds with SENP7 block | recombinant SENP6, Z-RLRGG-aminoluciferin luminescence | inhibition, % at 12.5 µM | 58% of 6,200 active | AID 488915, 2010
SENP7 conf: SENP7 protease inhibitors, retest, confirmation, biochemical, luminescence, single concentration. shares compounds with SENP7 block. recombinant SENP7, Z-RLRGG-aminoluciferin luminescence, 40 min. inhibition, % at 12.5 µM. 69% of 6,200 active
Casp3 SENP sel: caspase-3 protease inhibitors, confirmation, selectivity assay for SENP inhibitor project, biochemical, single concentration; shares compounds with SENP7 block; purified caspase-3, Z-DEVD-aminoluciferin luminescence, 60 min; inhibition, % at 12.5 µM; 60% of 6,200 active; AID 488918, 2010;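 active = mean inhibition above about 50%, limit read from the data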;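 note: plate controls were enzyme with DMSO for no effect and wells without caspase-3 for full effect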
SENP luc ctr: interferes with luciferase luminescence in SENP counter-screen. shares compounds with SENP7 block. Pre-incubated SENP8/Z-RLRGG-aminoluciferin, luciferase luminescence interference. inhibition, % at 12.5 µM. 39% of 6,200 active. AID 488919;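 active = mean inhibition above about 50% when retested at one dose, limit read from the data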;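 note: plate controls were DMSO wells with completed reaction for no effect and substrate without enzyme for full effect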
Starred values were filed as active, the others as inactive; i = inactive; · = no result shown.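 Rule for the calls, unless noted: active = mean inhibition above about 50% in the one-dose retest (limit read from the data); inactive = the rest.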

SMILES | UBC13 polyUb | SENP8 block-1 | Apaf1 inhib | SENP8 block-2 | SENP6 block | SENP7 block | SENP8 confirm | SENP6 confirm | SENP7 conf | Casp3 SENP sel | SENP luc ctr
CNC(=O)c1ccc(-c2sc3nc(N4CCOCC4)c4c(c3c2N)CCCC4)o1 | 17 | 5 | 31 | -251 | 55* | 35 | 2 | 8 | 5 | 4 | -1
O=C(COC(=O)Cn1cnc2ccccc21)Nc1cc2c(cc1Cl)C(=O)c1ccccc1C2=O | -54 | 61* | 15 | 16 | 71* | 90* | 58* | 67* | 86* | 73* | 14
NC(=O)c1ccccc1NC(=O)c1ccc2ccccc2c1 | 9 | 79* | 6 | 0 | 96* | 90* | 51* | 82* | 98* | 81* | 59*
C#Cc1ccccc1OCCCN1CCC(C(O)(c2ccccc2)c2ccccc2)CC1 | · | · | · | 11 | · | · | · | · | · | · | ·
O=C(N/N=C/c1ccc(Cl)cc1Cl)c1cccc(F)c1 | 14 | 77* | 9 | 20 | 89* | 88* | -6 | 10 | 33 | 32 | 7
CC(=O)c1sc(N/N=C\c2ccc(N(C)C)cc2)nc1C | -14 | 31 | 6 | -301 | 77* | 82* | 20 | 54* | 95* | 48 | 16
CN1CCN(C(=O)c2ccc(-c3cnc4cccnn34)cc2)CC1 | · | · | · | i | · | · | · | · | · | · | ·
O=C1CCCC[C@@H](CO)[C@H](O)C[C@H](c2ccccc2)O1 | · | · | · | 15 | · | · | · | · | · | · | ·
Cc1ccc(C(=O)Nc2sc3c(c2C(=O)O)CCCCC3)o1 | 3 | 97* | 4 | -423 | -15 | 91* | 98* | 100* | 103* | 98* | 97*
Oc1cccc(/C=N/N=C/c2cccc(O)c2O)c1O | -8 | 92* | -7 | 20 | 96* | 94* | 94* | 94* | 100* | 92* | 27
COc1ccc(CN=C2Nc3ccccc3CS2)cc1 | 9 | 80* | 2 | 6 | 92* | 85* | 86* | 86* | 97* | 81* | 88*
C/C(=N\OC(=O)c1ccccc1F)c1nccs1 | -2 | -6 | -8 | 16 | 79* | 79* | 60* | 53* | 92* | 6 | 33
CC(=C/c1ccccc1)/C=N/NC(=O)c1cccs1 | -7 | 75* | 17 | -22 | 83* | 79* | 42 | 80* | 96* | 70* | 34
Cc1ccc(S(=O)(=O)N2C[C@H]3C(=O)C[C@@H](c4ccccc4)N(S(=O)(=O)c4ccccc4[N+](=O)[O-])[C@H]3C[C@H]2c2ccccc2)cc1 | · | · | · | 20 | · | · | · | · | · | · | ·
O=C(N/N=C/c1c(Cl)cccc1Cl)c1n[nH]c2c1CCCC2 | -2 | 68* | 20 | 13 | 28 | 71* | 13 | 72* | 92* | 80* | 7
COc1ccc(/C=C/C=C2\N=C(SC)SC2=O)cc1 | -79 | 84* | 17 | 25 | 86* | 91* | -3 | 8 | 2 | 3 | 17
Cc1c(C(c2cccc([N+](=O)[O-])c2O)c2c(C)n(C)n(-c3ccccc3)c2=O)c(=O)n(-c2ccccc2)n1C | -11 | -5 | -18 | 8 | 1 | -8 | · | · | · | · | ·
Cc1cc(NC(=O)c2ccc3nccnc3c2)ccc1Br | -10 | 26 | 14 | -8 | 32 | 35 | · | · | · | · | ·
COc1ccc2sc3cccc(NCCN(C)C)c3c(=O)c2c1 | · | · | · | 29 | · | · | · | · | · | · | ·
Cc1cccc(NC(=O)c2cc3ccccc3o2)c1 | 2 | 87* | 17 | 10 | 94* | 94* | 8 | 94* | 101* | 91* | 92*
O=C(Nc1ccc2c(c1)CCC2)c1cc2ccccc2o1 | -7 | 45 | 17 | 7 | 77* | 68* | 61* | 65* | 87* | 48 | 58*
Cc1ccsc1C(=O)Nc1ccc2c(c1)OCCO2 | -2 | 85* | -8 | -4 | 86* | 92* | 90* | 90* | 99* | 95* | 91*
Cc1ccc(-c2ccc(CCC(=O)O)n2NC(=O)c2ccc([N+](=O)[O-])cc2)cc1 | -15 | -4 | -6 | 15 | -6 | 9 | · | · | · | · | ·
O=c1cc(-c2ccc(O)cc2)oc2ccc(O)cc12 | 27 | 19 | 6 | -278 | 51* | 30 | 12 | 20 | 61* | 45 | 45
COc1ccc(S(=O)(=O)N2CCN(Cc3c[nH]c4ccccc34)CC2)cc1 | 11 | 1 | 1 | 24 | 15 | -1 | · | · | · | · | ·
SMILES | UBC13 polyUb | SENP8 block-1 | Apaf1 inhib | SENP8 block-2 | SENP6 block | SENP7 block | SENP8 confirm | SENP6 confirm | SENP7 conf | Casp3 SENP sel | SENP luc ctr
COc1ccc(C(=O)O/N=C(\N)c2cccc(C)c2)cc1OC | 2 | 6 | 7 | 6 | 31 | 29 | · | · | · | · | ·
CCOC(=O)[C@]12CCCC=C1N(Cc1cccc3ccccc13)C(=O)[C@H](CC(=O)N1CCSCC1)C2 | · | · | · | 11 | · | · | · | · | · | · | ·
Cc1ccc(/C(N)=N/OC(=O)Oc2ccccc2)cc1 | 8 | -3 | 2 | 21 | -13 | 4 | · | · | · | · | ·
CC(C)(C)C(=O)COC(=O)c1cccc(NC(=O)c2ccco2)c1 | 4 | -6 | -9 | 18 | -7 | 3 | · | · | · | · | ·
COc1ccc(/C=C2\CCC(C3CCCC3)C2=O)c(OC)c1 (stereo not given) | -8 | -9 | 10 | 18 | -12 | -7 | · | · | · | · | ·
COc1ccc(NC(=O)c2cc3ccccc3cc2O)cc1 | -18 | 50 | 38 | 20 | 51* | 13 | 25 | 33 | 88* | 44 | 8
CC(=O)c1cccc(-c2ccnc3c2CC(C(=O)Nc2cccc(C(F)(F)F)c2)O3)c1 (stereo not given) | · | · | · | 10 | · | · | · | · | · | · | ·
O=C1c2ccccc2C(=O)c2c1cccc2-n1nnc2ccccc21 | -1 | 0 | 5 | 32 | -11 | 5 | · | · | · | · | ·
CCCS(=O)(=O)NC(=O)C1(C)CCN(C(=O)c2c(-c3ccccc3)noc2C)C1 (stereo not given) | · | · | · | 16 | · | · | · | · | · | · | ·
O=C1C(Br)=C(c2ccccc2)C(c2ccccc2)=C1c1ccccc1 | · | · | · | 11 | · | · | · | · | · | · | ·
